# Assay results gathered from unrelated publications.
# Lines come from different studies, so protocols differ.
# Medium: plasma
Compound,species,route,dose,setting,AUC(0-t)
COc1nc(-c2cccc(-c3ccccc3)c2C)ccc1CNCCNC(=O)CCCCCCCCCCC(=O)N1CCN(CCNC(=O)c2cc3c(=O)n4cccc(C)c4nc3n(CCc3cccs3)c2=N)CC1,male Sprague-Dawley rat,intravenous,2 mg/kg,,1.62 µg·h/mL
Nc1ccn([C@@H]2O[C@H](CO)[C@@H](O)C2(F)F)c(=O)n1,male Sprague-Dawley rat,intraperitoneal,5 mg/kg,,22.9 µg·h/mL
C[C@H]1Oc2cc(cnc2N)-c2c(nn(C)c2C#N)CN(C)C(=O)c2ccc(F)cc21,male Sprague-Dawley rat,oral,10 mg/kg,,3.16 µg·h/mL
CCOc1c([C@H](C)n2nc(C)c3c(N)ncnc32)cc(Cl)c(F)c1[C@@H]1CNC(=O)C1,male Sprague-Dawley rat,oral,2 mg/kg,single dose,4.58 µg·h/mL
CONC(=O)c1cccc2c1cc(C)n2-c1nc2c(c(NCc3ccccc3)n1)CCCN2,male Sprague-Dawley rat,intravenous,1 mg/kg,single dose,0.0201 µg·h/mL
COc1ccc(-c2coc3cc(O)cc(O)c3c2=O)cc1,rat,intravenous,2 mg/kg,,0.637 µg·h/mL
C[C@@]12C[C@@]3(O)O[C@@H](O1)[C@]1(COC(=O)c4ccccc4)[C@H]3C[C@@]12O[C@@H]1O[C@H](CO)[C@@H](O)[C@H](O)[C@H]1O,male Sprague-Dawley rat,oral,80 mg/kg,,0.00374 µg·h/mL
O=C1CCC(N2Cc3cc(C4CCN(Cc5ccccc5)CC4)ccc3C2=O)C(=O)N1 (stereo not drawn),male Sprague-Dawley rat,oral,3 mg/kg,,0.336 µg·h/mL
COc1ccc(N(Cc2csc(-c3ccccc3)n2)C(=O)CCCCCC(=O)NO)cc1,female Sprague-Dawley rat,intravenous,5 mg/kg,,0.0299 µg·h/mL
Cn1c(=O)c2[nH]cnc2n(C)c1=O,male Sprague-Dawley rat,intravenous,22.5 mg/kg,,53.8 µg·h/mL
COc1cc(-c2cc(C(C)=O)n3ccccc23)c(OC)cc1Cn1ccnc1,male Sprague-Dawley rat,oral,5 mg/kg,,2.15 µg·h/mL
C1=C/COCc2cc(ccc2OCCN2CCCC2)Nc2nccc(n2)-c2cccc(c2)COC/1,male Sprague-Dawley rat,oral,36 mg/kg,,3.12 µg·h/mL
CCCCCCCCCC(=O)N[C@@H](Cc1c[nH]c2ccccc12)C(=O)N[C@H](CC(N)=O)C(=O)N[C@@H](CC(=O)O)C(=O)N[C@@H]1C(=O)NCC(=O)N[C@@H](CCCN)C(=O)N[C@@H](CC(=O)O)C(=O)N[C@H](C)C(=O)N[C@@H](CC(=O)O)C(=O)NCC(=O)N[C@H](CO)C(=O)N[C@@H]([C@H](C)CC(=O)O)C(=O)N[C@@H](CC(=O)c2ccccc2N)C(=O)O[C@@H]1C,male Wistar rat,subcutaneous,125 mg/kg,single dose,2450 µg·h/mL
CCCCC(=O)Nc1ccc(-c2ccc3ncn(CCC)c(=O)c3c2)cn1,male rat,oral,10 mg/kg,,1.2 µg·h/mL
CC[C@@H]([C@H](C)O)n1ncn(-c2ccc(N3CCN(c4ccc(OC[C@@H]5CO[C@@](Cn6cncn6)(c6ccc(F)cc6F)C5)cc4)CC3)cc2)c1=O,Sprague-Dawley rat,oral,40 mg/kg,,6.55 µg·h/mL
CNC(=O)c1cc(Oc2ccc(NC(=O)Nc3ccc(Cl)c(C(F)(F)F)c3)cc2)ccn1,male Sprague-Dawley rat,oral,100 mg/kg,single dose,17.7 µg·h/mL
CCN(CC)Cc1ccc2cc(COC(=O)Nc3ccc(C(=O)NO)cc3)ccc2c1,male Sprague-Dawley rat,oral,10 mg/kg,,8.49 µg·h/mL
Cc1ccc2c(c1)C(=O)[C@]1(O)CCN(c3ccc4nc(C)ccc4c3)C1=N2.Cl,male rat,subcutaneous,40 mg/kg,"multiple doses, once daily",20.4 µM·h
